Source: ChEMBL document CHEMBL1649225, “Artemisone and artemiside control acute and reactivated toxoplasmosis in a murine model” (Antimicrob Agents Chemother, 2009)
Active and inactive are the calls of the source. The rule behind the calls is not given here.

Assays:
Toxoplasma gondii [1] = experiment: Antiparasitic activity against Toxoplasma gondii RH infected in human foreskin fibroblasts monolayer after 72 hrs by bacterial beta-galactosidase reporter gene assay; format: functional, organism-based
Method in brief: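 RH clone 2F expressing bacterial β-galactosidase, grown as tachyzoites in HFF monolayers in DMEM with 10% FBS. Compounds from DMSO stocks stored at −80°C in single-use aliquots. Tested at 0.010–1.0 μM for 72 h at 37°C. Medium then removed and β-galactosidase activity read at 570 nm.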

HFF = experiment: Cytotoxicity against HFF; format: cell-based; conditions: human
[2] = Partition coefficient, log P of the compound; format: physicochemical; conditions: octanol/water
Toxoplasma gondii [3] = experiment: (§1) Antiparasitic activity against Toxoplasma gondii PRU-Luc-GFP type 2 infected in 400 mg/kg sulfadiazine-pretreated INFgamma-deficient C57BL/6 mouse reactivated toxoplasmosis model assessed as mouse survival at 10 mg/kg, sc at once daily for 8 days administered 2 days after sulfadiazine discontinuation measured on day 18 post infection after compound withdrawal; format: functional, organism-based
Method in brief: (§2)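 Female IFN-γ−/− mice on C57BL/6 background, 8–10 weeks old, kept specific pathogen-free. Infected orally with 20 PRU-Luc-GFP tissue cysts taken from brains of chronically infected wild-type mice. Sulfadiazine in drinking water for 3 weeks from day 2. Compounds given s.c. at 10 mg/kg daily for 8 days, starting 2 days after sulfadiazine stopped. Survival monitored; three experiments combined, n = 3–5 per group.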

Toxoplasma gondii [4] = experiment: as §1, with “25” for “18”; format: functional, organism-based; method in brief: as §2
Toxoplasma gondii [5] = experiment: Antiparasitic activity against Toxoplasma gondii PRU-Luc-GFP type 2 infected in CD1 mouse acute toxoplasmosis model assessed as mouse survival at 10 mg/kg, sc administered once daily for 8 days measured after 25 days post-infection; format: functional; conditions: PRU-Luc-GFP type 2, sc, route subcutaneous
Method in brief: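 Female CD1 outbred mice, 8–10 weeks old, infected i.p. with 10⁶ PRU-Luc-GFP type II tachyzoites in 0.2 ml PBS. Compounds given s.c. at 10 mg/kg daily for 8 days. Survival followed for 25 days; three experiments combined, n = 3 or 4 per group.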

Toxoplasma gondii [6] = experiment: (§3) Antiparasitic activity against Toxoplasma gondii PRU-Luc-GFP type 2 infected in CD1 mouse acute toxoplasmosis model assessed as decrease in parasite burden at 10 mg/kg, sc administered once daily for 8 days measured after 25 days post-infection by luciferase reporter gene based assay; format: functional, organism-based; parameters: dose 10 mg/kg
Method in brief: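 Female CD1 mice, 8–10 weeks old, infected i.p. with 10⁶ PRU-Luc-GFP tachyzoites. Dosed s.c. at 10 mg/kg daily for 8 days. Imaged every 2 days over 25 days under mild isoflurane anesthesia after i.p. firefly luciferin D at […]. Output in relative light units as a relative index of infection severity. Four repeats, n = 3 or 4 per group; one representative experiment shown.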

Toxoplasma gondii [7] = experiment: as §1, with “discontinuation” for “discontinuation measured on day 18 post infection after compound withdrawal”; format: functional; method in brief: as §2
Toxoplasma gondii [8] = experiment: as §3, with “parasite-induced cyst formation in mouse brain” for “parasite burden”; format: functional, organism-based; parameters: dose 10 mg/kg
Method in brief: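 Female CD1 mice, 8–10 weeks old, infected i.p. with 10⁶ PRU-Luc-GFP tachyzoites and dosed s.c. at 10 mg/kg daily for 8 days. At 25 days post-infection, brains were homogenized in 1.0 ml PBS, pH 7.2. Cysts counted by bright-field or phase-contrast microscopy at ×40 in four 20-μl aliquots and total cysts per brain estimated. Three experiments combined, n = 2 per group.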

[9] = Partition coefficient, log P of the compound at pH 2; format: physicochemical; conditions: octanol/water

SMILES | EC50 (Toxoplasma gondii [1]) [µM] | EC90 (Toxoplasma gondii [1]) [µM] | Activity (HFF) | logP [2] | Activity (Toxoplasma gondii [3]) | Activity (Toxoplasma gondii [4]) | survival at 10 mg/kg (Toxoplasma gondii [5]) [%] | Activity (Toxoplasma gondii [6]) | Survival (Toxoplasma gondii [7]) [%] | Activity (Toxoplasma gondii [8]) | logP [9]
C[C@H]1[C@H](NS(N)(=O)=O)O[C@@H]2O[C@@]3(C)CC[C@H]4[C@H](C)CC[C@@H]1[C@@]24OO3 | 0.158 | 0.235 | Non-toxic | 3.36 |  |  |  |  |  |  | 
C[C@@H]1CC[C@H]2[C@@H](C)C(c3ccc(F)cc3)O[C@@H]3O[C@@]4(C)CC[C@@H]1[C@]32OO4 (some centres not stated) | 0.182 | 0.271 | Non-toxic | 5.18 |  |  |  |  |  |  | 
C[C@H]1[C@H](N2CCN(Cc3ccccc3)CC2)O[C@@H]2O[C@@]3(C)CC[C@H]4[C@H](C)CC[C@@H]1[C@@]24OO3 | 0.213 | 0.339 | Non-toxic | 5.62 |  |  |  |  |  |  | 
C[C@H]1[C@H](N2CCN(c3ncccn3)CC2)O[C@@H]2O[C@@]3(C)CC[C@H]4[C@H](C)CC[C@@H]1[C@@]24OO3 | 0.156 | 0.263 | Non-toxic | 4.78 |  |  |  |  |  |  | 
C[C@H]1[C@H](N2CCS(=O)(=O)CC2)O[C@@H]2O[C@@]3(C)CC[C@H]4[C@H](C)CC[C@@H]1[C@@]24OO3 [ARTEMIFONE] | 0.12 | 0.176 | Non-toxic | 2.49 | inactive | inactive | 50 | Active | 60 |  | 
C[C@H]1[C@H](N2CCSCC2)O[C@@H]2O[C@@]3(C)CC[C@H]4[C@H](C)CC[C@@H]1[C@@]24OO3 [ARTEMISIDE] | 0.108 | 0.167 | Non-toxic | 4.97 | inactive | inactive | 60 | Active | 80 | Active | 
C[C@@H]1CC[C@H]2[C@@H](C)C(=O)O[C@@H]3O[C@@]4(C)CC[C@@H]1[C@]32OO4 [ARTEMISININ] |  |  |  | 2.94 |  |  |  | inactive |  | inactive | 
C[C@H]1[C@H](OC(=O)CCC(=O)O)O[C@@H]2O[C@@]3(C)CC[C@H]4[C@H](C)CC[C@@H]1[C@@]24OO3 [ARTESUNATE] | 0.213 | 0.368 | Non-toxic |  |  |  |  |  |  |  | 2.77
